Among the data in ChEMBL document CHEMBL4257476, “Design, synthesis and biological evaluation of novel 5-hydroxy-2-methyl-4H-pyran-4-one derivatives as antiglioma agents” (Medchemcomm, 2018) are IC50, Activity and inhibition values, retold here.

Test [1] has as its system HT-1080. As to the kind of experiment: Antiproliferative activity against human HT1080 cells by MTT assay. Type of test: functional, cell-based. A digest of the protocol: (§1)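 MTT viability: cells grown in DMEM with 10% FBS, 2 mM L-glutamine and penicillin/streptomycin at 37 °C, 5% CO2. Seeded 5000/well for 12 h. Compound diluted 1000× from DMSO stock (final DMSO <0.1%). MTT conversion to formazan for 4 h, absorbance at 562 nm. 4 replicate wells per concentration, at least three runs.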
On the technique in general: Tetrazolium dyes change colour on reduction, which living cells bring about.

For test [2], the system named is U-87 MG. Briefly: Antiproliferative activity against human U87 cells by MTT assay. The class given is functional, cell-based, U-87MG ATCC. In short, it runs like this:
as §1

Test [3] deals with Isocitrate dehydrogenase [NADP] cytoplasmic (Homo sapiens, UniProt O75874, R132H). As to the kind of experiment: Inhibition of His-tagged recombinant human IDH1 R132H mutant expressed in Escherichia coli Rosetta (DE3) preincubated for 30 mins followed by NADPH/alpha-KG addition and measured after 1 hr. A digest of the protocol: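 His-tagged mutant human IDH1 expressed from pET28a in E. coli Rosetta (DE3) with 1 mM IPTG, purified on Ni-NTA with imidazole step elution. Enzyme and compound preincubated 30 min at room temperature in 50 mM Tris, 200 mM NaCl, 5 mM β-mercaptoethanol, 2 mM MgSO4, 10% glycerol. MgCl2, NADPH and α-KG then added, 1 h at 37 °C; NADPH consumption read at 340 nm.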
Isocitrate dehydrogenase [NADP] cytoplasmic, sequence (O75874 2-414 R132H limits assumed): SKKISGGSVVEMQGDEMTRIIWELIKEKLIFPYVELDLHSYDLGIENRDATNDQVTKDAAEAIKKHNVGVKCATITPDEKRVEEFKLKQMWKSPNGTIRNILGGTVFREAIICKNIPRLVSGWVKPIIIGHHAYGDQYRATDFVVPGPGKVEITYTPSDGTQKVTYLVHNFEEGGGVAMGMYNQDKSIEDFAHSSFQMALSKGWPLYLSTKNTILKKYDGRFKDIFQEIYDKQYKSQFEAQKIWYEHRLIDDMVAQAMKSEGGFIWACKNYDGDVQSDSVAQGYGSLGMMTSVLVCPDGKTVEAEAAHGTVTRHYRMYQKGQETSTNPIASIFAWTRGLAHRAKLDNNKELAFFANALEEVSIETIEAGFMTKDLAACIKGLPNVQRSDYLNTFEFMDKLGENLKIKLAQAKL

Test [4] relates to HT-1080. As to the kind of experiment: Antimigratory activity in human HT1080 cells assessed as scratch area at 10 uM after 12 hrs (reference value: 23.3%). Type of test: functional.
Test [5] concerns HT-1080. Briefly: Antimigratory activity in human HT1080 cells assessed as scratch area at 10 uM after 6 hrs (reference value: 58.7%). The class given is functional.
The subject of test [6] is U-87 MG. As to the kind of experiment: Antimigratory activity in human U87 cells assessed as migration rate at 1 uM after 24 hrs by scratch assay (reference value: 17.5%). Type of test: functional, U-87MG ATCC.
Test [7] relates to Isocitrate dehydrogenase [NADP] cytoplasmic (Homo sapiens), O75874 [R132H]. Briefly: Inhibition of IDH1 […] cells assessed as decrease in D-2HG levels at 1 uM after 48 hrs by HPLC-MS analysis relative to control. Type of test: cell-based. A digest of the protocol:
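HT1080 cells (1×10^5/well, 6-well plates) attached overnight in DMEM with 10% dialyzed FBS. Treated 48 h with rising compound concentrations in 2 mL medium. Quantified by SIM at 147 Da from peak area against an authentic D-2HG standard curve.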

Test [8] deals with U-87 MG. Briefly: Antimigratory activity in human U87 cells assessed as migration rate at 1 uM after 12 hrs by scratch assay (reference value: 51.3%). Type of test: functional, U-87MG ATCC.
Test [9] has as its system HT-1080. Briefly: Inhibition of colony formation of human HT1080 cells at 1 uM after 8 days by Giemsa-Wright staining-based assay relative to control. The class given is functional. The settings on record: HT-1080, 192 h. A digest of the protocol: (§2)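 Colony formation: 200 cells/well in 6-well plates, 2 mL medium, treated 8 days with DMSO control or compound. Cells then washed three times with cold PBS, fixed in 95% cold MeOH for 15 min, and stained with Giemsa-Wright. Colonies counted by eye at least three times.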

Test [10] deals with HT-1080. Briefly: Inhibition of colony formation of human HT1080 cells at 0.5 uM after 8 days by Giemsa-Wright staining-based assay relative to control. The class given is functional. The settings on record: HT-1080, 192 h. A digest of the protocol: as §2
The test system of test [11] is U-87 MG. As to the kind of experiment: Inhibition of colony formation of human U87 cells after 8 days by Giemsa-Wright staining-based assay. The note with it: U-87MG ATCC. The class given is functional, cell-based. A digest of the protocol:
as §2

Test [12] deals with U-87 MG. As to the kind of experiment: Inhibition of colony formation of human U87 cells at 1 uM after 8 days by Giemsa-Wright staining-based assay relative to control. The class given is functional, U-87MG ATCC. The settings on record: 192 h. A digest of the protocol:
as §2

Test [13] deals with U-87 MG. Briefly: Inhibition of colony formation of human U87 cells at 0.5 uM after 8 days by Giemsa-Wright staining-based assay relative to control. The class given is functional, U-87MG ATCC. The settings on record: 192 h. A digest of the protocol: as §2
Test [14] concerns HT-1080. As to the kind of experiment: Antimigratory activity in human HT1080 cells assessed as scratch area at 1 uM after 6 hrs (reference value: 58.7%). The class given is functional.
Test [15] concerns HT-1080. Briefly: Antimigratory activity in human HT1080 cells assessed as scratch area at 1 uM after 12 hrs (reference value: 23.3%). The class given is functional.

Isocitrate dehydrogenase [NADP] cytoplasmic (Homo sapiens), O75874 [R132H], sequence (O75874 whole entry R132H): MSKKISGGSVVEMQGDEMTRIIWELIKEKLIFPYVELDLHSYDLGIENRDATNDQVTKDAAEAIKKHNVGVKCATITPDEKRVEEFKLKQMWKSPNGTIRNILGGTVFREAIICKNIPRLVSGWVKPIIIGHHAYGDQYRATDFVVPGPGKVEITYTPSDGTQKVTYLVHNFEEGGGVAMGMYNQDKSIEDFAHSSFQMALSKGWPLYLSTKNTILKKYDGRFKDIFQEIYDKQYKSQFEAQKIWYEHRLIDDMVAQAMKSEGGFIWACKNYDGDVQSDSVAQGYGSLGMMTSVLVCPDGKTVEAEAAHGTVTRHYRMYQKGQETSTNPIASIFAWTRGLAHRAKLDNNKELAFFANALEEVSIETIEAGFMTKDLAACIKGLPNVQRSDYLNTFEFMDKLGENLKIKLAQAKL

Consider `Cc1cc(=O)c(O)c(C(c2ccc(OCc3ccc([N+](=O)[O-])cc3)cc2)c2oc(C)cc(=O)c2O)o1`, for which the 50% inhibitory concentration (IC50) was 3.06 µM in the test on HT-1080 [1], greater than 50 µM with U-87 MG [2] and greater than 50 µM in [3].
Regarding `Cc1cc(=O)c(O)c(Cc2ccc(F)cc2)o1`, the IC50 (with HT-1080 [1]; in the test with U-87 MG [2]; in test [3]) was greater than 50 µM throughout.
Regarding `Cc1ccccc1C(C(=O)NC1CCCCC1)N(C(=O)Cn1ccnc1C)c1cccc(F)c1` (stereo not given), the Activity in the test on HT-1080 [4] was 56%; in the test on HT-1080 [5], 70%; in the test on U-87 MG [6] it was 51%; in the test with U-87 MG [8], 84%. The values for the 50% inhibitory concentration (IC50) (with U-87 MG [2]; in [3]) were 20.1 µM and 0.08 µM, respectively. The inhibition in test [7] is 86.9%.
With `Cc1cc(=O)c(O)c(C(c2ccc(CCc3ccccc3)cc2)c2oc(C)cc(=O)c2O)o1`, the IC50 in the test with HT-1080 [1] was greater than 50 µM; with U-87 MG [2], 27.2 µM; in [3], greater than 50 µM.
For the compound `COc1ccc(COc2ccc(C(c3oc(C)cc(=O)c3O)c3oc(C)cc(=O)c3O)cc2)cc1`, the IC50 in the test on HT-1080 [1] is 2.6 µM; with U-87 MG [2] it was 5.2 µM; in test [3], 32 µM.
On to `C=CCOc1ccc(C(c2oc(C)cc(=O)c2O)c2oc(C)cc(=O)c2O)cc1`, for which the IC50 in the test on HT-1080 [1] was 28.3 µM; in the test on U-87 MG [2], 30.9 µM; in test [3], greater than 50 µM.
With `Cc1cc(=O)c(O)c(Cc2ccc(OCc3ccccc3)cc2)o1`, the IC50 (in the test with HT-1080 [1]; with U-87 MG [2]; in [3]) was greater than 50 µM in each case.
In the case of `Cc1cc(=O)c(O)c(Cc2ccccc2)o1`, the IC50 (in the test on HT-1080 [1]; in the test on U-87 MG [2]; in test [3]) was greater than 50 µM in each case.
`Cc1cc(=O)c(O)c(Cc2ccc(Cl)cc2)o1`: the half-maximal inhibitory concentration (IC50) (in the test with HT-1080 [1]; in the test with U-87 MG [2]; in test [3]) was greater than 50 µM throughout.
As to `Cc1cc(=O)c(O)c(Cc2ccc(C(F)(F)F)cc2)o1`, the IC50 in the test on HT-1080 [1] is 24.4 µM; in the test on U-87 MG [2], greater than 50 µM; in test [3] it was greater than 50 µM.
Consider `Cc1cc(=O)c(O)c(C(c2ccc(OCc3ccccc3)cc2)c2oc(C)cc(=O)c2O)o1`, for which the inhibition at 1 µM was 99.5% in the test with HT-1080 [9] and 96.8% with U-87 MG [12]. In addition, the inhibition at 0.5 µM in the test with HT-1080 [10] is 75%; in the test with U-87 MG [13] it was 11.3%. In addition, the inhibition result was “Dose-dependent effect” in the test on U-87 MG [11] and 86.5% in test [7]. Further, the Activity in the test with U-87 MG [6] came to 69.5%; with HT-1080 [14] it was 61%; in the test on HT-1080 [15], 43.5%; in the test with U-87 MG [8], 82.8%. For the same compound, the half-inhibitory concentration (IC50) came to 1.43 µM with HT-1080 [1], 4.6 µM in the test with U-87 MG [2] and 23.1 µM in test [3].
As to `CCCOc1ccc(C(c2oc(C)cc(=O)c2O)c2oc(C)cc(=O)c2O)cc1`, the half-maximal inhibitory concentration (IC50) is 26.6 µM in the test on HT-1080 [1], 29.5 µM with U-87 MG [2] and greater than 50 µM in test [3].

By IC50 is commonly meant the concentration needed to halve the response being measured. As usually defined, the inhibition is the change of the read-out against control, counted positive when it falls.
